Source: ChEMBL document CHEMBL3425440, “ent-Kaurane Diterpenoids from Chinese Liverworts and Their Antitumor Activities through Michael Addition As Detected in Situ by a Fluorescence Probe” (J Med Chem, 2015)
The source made the active and inactive calls. The calls are words filed in the database; no cut-off is given here.

Assays:
[1] = Cytotoxicity against human PC3 cells assessed as cell viability after 24 hrs by MTT assay; assay type: functional, cell-based; settings: PC-3, 24 h
Procedure, shortened: (§1)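 Cells grown to about 50−70% confluence at 37 °C, 5% CO2, then exposed to compounds 24 h (DMSO vehicle control, cisplatin positive control). MTT (5 mg/mL stock) added for 4 h, formazan dissolved in DMSO, absorbance read at 570 nm. IC50 derived from percent viability; at least three independent experiments, mean ± SD.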

MDA-MB-231 = test: Cytotoxicity against human MDA-MB-231 cells assessed as cell viability after 24 hrs by MTT assay; assay type: functional, cell-based; settings: MDA-MB-231, 24 h; procedure, shortened: as §1
PC-3 [2] = test: Reduction in glutathione level in human PC3 cells at 5 uM preincubated for 4 hrs followed by fluorescence probe addition measured after 1 hr by 3-azido-7-(diethylamino)-2H-chromen-2-one fluorescence probe-based confocal microscopic analysis; assay type: functional, cell-based
Procedure, shortened: (§2)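 PC3 cells on glass coverslips treated with compound for 4 h (5 μM NEM as thiol-scavenger control), fixed in cold methanol/acetone (1:1) for 5 min. Stained with 30 μM azidocoumarin probe, which fluoresces on reaction with thiols, for 1 h at room temperature in the dark. Mean cellular fluorescence quantified by confocal microscopy; mean ± SD.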

DU-145 = test: Cytotoxicity against human DU145 cells assessed as cell viability after 24 hrs by MTT assay; assay type: functional, cell-based; settings: DU-145, 24 h; procedure, shortened: as §1
[3] = Cytotoxicity against human RWPE1 cells assessed as cell viability after 24 hrs by MTT assay; assay type: cell-based; settings: RWPE-1, 24 h; procedure, shortened: as §1
[4] = Cytotoxicity against human HL60 cells assessed as cell viability after 24 hrs by MTT assay; assay type: functional, cell-based; settings: HL-60, 24 h; procedure, shortened: as §1
NCI-H1299 = test: Cytotoxicity against human NCI-H1299 cells assessed as cell viability after 24 hrs by MTT assay; assay type: functional, cell-based; settings: NCI-H1299, 24 h; procedure, shortened: as §1
K562 = test: Cytotoxicity against human K562 cells assessed as cell viability after 24 hrs by MTT assay; assay type: functional, cell-based; settings: K562, 24 h; procedure, shortened: as §1
[5] = Cytotoxicity against human SH-SY5Y cells assessed as cell viability after 24 hrs by MTT assay; assay type: functional, cell-based; procedure, shortened: as §1
[6] = Cytotoxicity against human Saos2 cells assessed as cell viability after 24 hrs by MTT assay; assay type: functional, cell-based; settings: SAOS-2, 24 h; procedure, shortened: as §1
[7] = Cytotoxicity against human T24 cells assessed as cell viability after 24 hrs by MTT assay; assay type: functional, cell-based; settings: T-24, 24 h; procedure, shortened: as §1
LoVo = test: Cytotoxicity against human LoVo cells assessed as cell viability after 24 hrs by MTT assay; assay type: functional, cell-based; procedure, shortened: as §1
[8] = Cytotoxicity against human A172 cells assessed as cell viability after 24 hrs by MTT assay; assay type: functional, cell-based; settings: A 172, 24 h; procedure, shortened: as §1
[9] = Cytotoxicity against human SKOV3 cells assessed as cell viability after 24 hrs by MTT assay; assay type: functional, cell-based; settings: SK-OV-3, 24 h; procedure, shortened: as §1
LNCaP = test: Cytotoxicity against human LNCAP cells assessed as cell viability after 24 hrs by MTT assay; assay type: functional, cell-based; procedure, shortened: as §1
[10] = Selectivity index, ratio of IC50 for human RWPE1 cells to IC50 for human PC3 cells; assay type: functional
PC-3 [11] = test: Induction of apoptosis in human PC3 cells assessed as appearance of swelled/fused lysosomes at 8 uM after 2 hrs by LysoTracker Red and Hoechst 33342 staining-based confocal microscopic analysis; assay type: functional, cell-based
Procedure, shortened: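 PC3 cells given 8 μM compound for 2 h, then stained 30 min at 37 °C with 100 ng/mL LysoTracker Red and 10 μg/mL Hoechst 33342. Washed in PBS and imaged by confocal microscopy to assess lysosome swelling or fusion.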

[12] = Drug uptake in lysosome of human PC3 cells at 8 uM preincubated for 4 hrs followed by fluorescence probe addition measured after 1 hr by 3-azido-7-(diethylamino)-2H-chromen-2-one fluorescence probe-based confocal microscopic analysis; assay type: ADME, cell-based; settings: pc-3, 1 h; procedure, shortened: as §2
PC-3 [13] = test: Induction of apoptosis in human PC3 cells assessed as cathepsin B release from lysosome to cytosol at 8 uM measured over 48 hrs by Western blot analysis; assay type: functional, cell-based
Procedure, shortened: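 PC3 cells treated with 8 μM compound for the indicated times, lysed in RIPA buffer with protease inhibitors, protein quantified by BCA. Run on 12% SDS-PAGE, transferred to nitrocellulose, blocked in 5% milk/TBST. Probed overnight at 4 °C for cathepsin B with GAPDH loading control; ECL detection.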

PC-3 [14] = test: Reduction in glutathione level in human PC3 cells at 6 uM preincubated for 4 hrs followed by fluorescence probe addition by 3-azido-7-(diethylamino)-2H-chromen-2-one fluorescence probe-based confocal microscopic analysis; assay type: functional, cell-based; settings: TDE = time-dependent effect; procedure, shortened: as §2
PC-3 [15] = test: Reduction in glutathione level in human PC3 cells preincubated for 4 hrs followed by fluorescence probe addition measured after 1 hr by 3-azido-7-(diethylamino)-2H-chromen-2-one fluorescence probe-based confocal microscopic analysis; assay type: functional, cell-based; procedure, shortened: as §2
PC-3 [16] = test: Cytotoxicity against human PC3 cells assessed as decrease in cell viability at 6 uM after 24 hrs by MTT assay in presence of antioxidant N-acetylcysteine; assay type: functional, cell-based
Procedure, shortened: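 PC3 cells pretreated with 5 mM NAC for 1 h, then given 6 μM compound with or without the antioxidant for 24 h. Viability read by MTT (formazan in DMSO, absorbance at 570 nm). Mean ± SD.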

PC-3 [17] = test: Induction of reactive oxygen species formation in human PC3 cells at 6 uM by DCFH-DA staining-based flow cytometric analysis; assay type: functional, cell-based; settings: TDE = time-dependent effect
Procedure, shortened: (§3)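 PC3 cells exposed to 6 μM compound for 4 h, with optional 5 mM NAC added 1 h beforehand. Loaded with 10 μM DCFH-DA at 37 °C for 30 min, washed, resuspended in PBS and read at once by flow cytometry. ROS expressed as ratio relative to control; Student's t test.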

PC-3 [18] = test: Reduction in total glutathione level in human PC3 cells at 6 uM by DNTB-based assay; assay type: functional, cell-based; settings: TDE = time-dependent effect
Procedure, shortened: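 PC3 cells exposed to 6 μM compound for the indicated times, lysed by freeze–thaw in protein removal agent and supernatant collected. Total glutathione read with DTNB at 412 nm; GSSG read after masking GSH with 2-vinylpyridine; GSH taken as the difference. Expressed relative to control.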

PC-3 [19] = test: Induction of reactive oxygen species formation in human PC3 cells at 6 uM after 4 hrs by DCFH-DA staining-based flow cytometric analysis in presence of antioxidant N-acetylcysteine; assay type: functional, cell-based; procedure, shortened: as §3

SMILES	IC50 [1] [µM]	IC50 (MDA-MB-231) [µM]	IC50 (DU-145) [µM]	IC50 [3] [µM]	IC50 [4] [µM]	IC50 (NCI-H1299) [µM]	IC50 (K562) [µM]	IC50 [5] [µM]	IC50 [6] [µM]	IC50 [7] [µM]	IC50 (LoVo) [µM]	IC50 [8] [µM]	IC50 [9] [µM]	IC50 (LNCaP) [µM]	other results
C=C1C(=O)[C@H]2C[C@]1(O)CC1=C2[C@]2(C)CCC[C@](C)(CO)[C@H]2CC1	8.2	10.4	9.4	18.6	–	–	–	–	–	–	–	–	–	–	Activity (PC-3 [2]): Active
C=C1C(=O)[C@@]23CC[C@H]4[C@@](C)(CCC[C@@]4(C)C(=O)O)[C@@H]2CC[C@]1(O)C3	30.1	37.2	48.5	27	7.9	32.8	9.9	–	–	–	–	–	–	–	Activity (PC-3 [2]): Active
C=C1C(=O)[C@H]2C[C@]1(O)CC1=C2[C@]2(C)CCCC(C)(C)[C@H]2CC1	2.2	3.4	3.2	6.3	1.9	2.6	2.2	1.6	2.4	2.3	2.3	2.7	2.9	2.8	Activity (PC-3 [2]): Active
C=C1C(=O)[C@@]23CC[C@H]4[C@@](C)(CCC[C@@]4(C)C(=O)OCCN4CCN(C)CC4)[C@@H]2CC[C@]1(O)C3	8.2	27.5	14.9	29.3	3	10.9	4.1	–	–	–	–	–	–	–	Ratio IC50 [10]: 3.6; Activity (PC-3 [11]): Active; Drug uptake [12]: Active; Activity (PC-3 [13]): Active
C=C1C(=O)[C@@]23CC[C@H]4[C@@](C)(CCC[C@@]4(C)C(=O)OC)[C@@H]2CC[C@]1(O)C3	6.1	5.2	10.8	7	1.5	9.2	2.9	–	–	–	–	–	–	–	Activity (PC-3 [14]): tde; Activity (PC-3 [15]): Dose-dependent effect; Activity (PC-3 [16]): inactive; Activity (PC-3 [17]): tde; Activity (PC-3 [18]): tde; Activity (PC-3 [19]): inactive
C[C@H]1C(=O)[C@@]23CC[C@@H]4C(C)(C)CCC[C@@]4(C)[C@@H]2[C@@H](O)C[C@@H]1C3	> 50	> 50	> 50	> 50	> 50	> 50	> 50	> 50	> 50	> 50	> 50	> 50	> 50	> 50	–
C=C1C[C@]23C[C@H]1CC[C@H]2[C@@]1(C)[C@H](C[C@H]3O)C(C)(C)CC[C@@H]1O	> 50	> 50	> 50	> 50	> 50	> 50	> 50	> 50	> 50	> 50	> 50	> 50	> 50	> 50	–
C[C@@H]1C(=O)[C@H]2C[C@]1(O)CC1=C2[C@]2(C)CCC[C@](C)(CO)[C@H]2CC1	> 50	> 50	> 50	> 50	> 50	> 50	> 50	> 50	> 50	> 50	> 50	> 50	> 50	> 50	–
C[C@@H]1C(=O)[C@H]2C[C@]1(O)CC1=C2[C@]2(C)CCC[C@](C)(C=O)[C@H]2CC1	> 50	> 50	> 50	> 50	> 50	> 50	> 50	> 50	> 50	> 50	> 50	> 50	> 50	> 50	–
C=C1C(=O)[C@@]23CC[C@@H]4C(C)(C)CCC[C@@]4(C)[C@@H]2[C@@H](O)C[C@@H]1C3	1.9	4.8	4.5	5.2	0.9	2.6	1.5	0.7	1.4	2.1	1.4	3.2	1.7	2.5	–
CC1=C[C@]23C[C@H]1CC[C@H]2[C@@]1(C)[C@H](C[C@H]3O)C(C)(C)CC[C@@H]1O	> 50	> 50	> 50	> 50	> 50	> 50	> 50	> 50	> 50	> 50	> 50	> 50	> 50	> 50	–
C=C1C(=O)[C@@]23CC[C@@H]4[C@](C)(CO)CCC[C@@]4(C)C2=CC[C@]1(O)C3	6.6	15.5	8.3	13.2	6.7	19	10.4	4.9	15.8	13.2	18.4	13	11.3	12.8	–
